Assays:
[1] = target: Saccharomyces cerevisiae α-glucosidase (Saccharomyces cerevisiae, UniProt P53341); experiment: α-glucosidase inhibition assay; type: biochemical
α-glucosidase = α-glucosidase (Saccharomyces cerevisiae, UniProt P53341); experiment: affinity ultrafiltration UPLC–Q-TOF–MS/MS screening, binding rate; details: peak area reduction in CGB extract after ultrafiltration
In short: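 95% ethanol reflux extract of whole herb: three 3 h extractions at 1:13 m/v, then concentrated and dried. Extract incubated with yeast α-glucosidase and ultrafiltered on a 10 kDa membrane. Bound ligands released from the retentate with methanol and identified by UPLC-Q-TOF-MS/MS.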

Chain of α-glucosidase (P53341 whole entry): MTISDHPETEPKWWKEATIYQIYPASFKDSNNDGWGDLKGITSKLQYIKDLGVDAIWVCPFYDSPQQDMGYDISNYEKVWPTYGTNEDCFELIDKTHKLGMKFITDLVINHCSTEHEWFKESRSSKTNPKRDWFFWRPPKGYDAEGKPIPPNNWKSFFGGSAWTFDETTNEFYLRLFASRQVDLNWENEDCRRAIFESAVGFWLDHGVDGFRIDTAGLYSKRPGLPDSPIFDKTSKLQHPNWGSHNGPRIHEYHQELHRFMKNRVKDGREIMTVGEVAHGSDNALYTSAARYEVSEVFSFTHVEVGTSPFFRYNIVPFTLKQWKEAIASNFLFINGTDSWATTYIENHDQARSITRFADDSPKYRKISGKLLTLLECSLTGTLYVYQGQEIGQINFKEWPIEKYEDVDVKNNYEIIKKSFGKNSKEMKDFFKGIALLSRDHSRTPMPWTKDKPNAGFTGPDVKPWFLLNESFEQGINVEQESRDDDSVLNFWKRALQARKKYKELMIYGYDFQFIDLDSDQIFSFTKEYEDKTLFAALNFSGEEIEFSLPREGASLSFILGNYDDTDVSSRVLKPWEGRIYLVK
Chain of Saccharomyces cerevisiae α-glucosidase (P53341 whole entry): as above

Row | IC50 [1] | AD (affinity degree, binding rate to α-glucosidase) (α-glucosidase) | SMILES
1 | 436.35 ± 0.01 µM | 17.2% | COc1c(-c2ccc(O)c(O)c2)oc2cc(O)cc(O)c2c1=O [3-O-methylquercetin]
2 | 1072.4 ± 0.54 µM | 23.4% | O=c1c(O[C@@H]2O[C@H](CO)[C@H](O)[C@H](O)[C@H]2O)c(-c2ccc(O)c(O)c2)oc2cc(O)cc(O)c12 [hyperoside]
3 |  | 12.4% | O=c1c(O)c(-c2ccc(O)c(O)c2)oc2cc(O)cc(O)c12 [quercetin]
